Laboratory results taken from PubChem BioAssay.
The source made the active and inactive calls.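 How the source made its calls, unless noted: active means NADPH fluorescence slope more negative than the mean of all samples by about 3 SD, 99.7% confidence; inactive means the rest.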

Assays:
[1] = inhibitors of TNFa-induced NFkB p65 translocation, primary screen, imaging, HUVEC, MLSMR starter and 10KST1 sets (AID 438;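 active means inhibition above 20% together with a positive visual image hit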;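 further: compound added about 3h40 before a 20 min TNFalpha stimulation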;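 on inhibition: signal is the nuclear over cytoplasmic p65 intensity ratio per well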); conditions: HUVEC TNFa-induced p65 nuclear translocation; cell count: measured here: nuclei count (cytotoxicity indicator), at 2.08 µM; inhibition: at 2 µM, stronger effect = higher value, 0% TNFa-plus-vehicle, 100% no-TNFa wells
[2] = reduction of polyQ htt aggregates in cells – imaging, exon1htt(103Q)mCFP cells, high-content imaging, primary screen (AID 483;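 active means visual image review flags a hit and inhibition of aggregation exceeds 20%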;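 further: compound exposure lasted 3 days before fixation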;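 on nuclei count: percent of the per-plate median nuclei count of sample wells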); conditions: exon1htt(103Q)mCFP cell line, aggregate imaging, at 2 µM; inhibition of aggregation: stronger effect = higher value; nuclei count: measured here: cell count, toxicity
[3] = endothelial E-selectin expression blockers – imaging, HUVEC, immunofluorescence, MLSMR starter and 10KST1 sets, primary screen (AID 487;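 active means visually confirmed hit in the image check and inhibition above 20%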;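 on inhibition: signal is fraction of cell area covered by stained E-selectin grains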;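 on nuclei count: 100% = median nuclei count of all wells on the same plate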); conditions: HUVEC TNFalpha-induced E-selectin immunofluorescence imaging, at 2 µM; inhibition: stronger effect = higher value; nuclei count: measured here: cell number, toxicity
[4] = target: Voltage-gated potassium channel subunit beta-2 (Rattus norvegicus) (UniProt P62483); assay: inhibitors of rat Kvbeta2 reductase activity – biochemical, NADPH fluorescence, primary screen (AID 622;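 active means fluorescence slope higher than the sample average by over 3 SD, cut at about -0.22 in these data, passing the limit was not always enough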;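 further: slope of raw intensity against log time taken from 70 to 1610 s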); conditions: recombinant KvBeta, 4-cyanobenzaldehyde reduction, at 10 µM, stronger effect = higher value
[5] = target: Voltage-gated potassium channel subunit beta-2 (Rattus norvegicus) (UniProt P62483); assay: enhancers of rat Kvbeta2 NADPH turnover – biochemical, NADPH fluorescence, primary screen (AID 623); conditions: Recombinant KvBeta, NADPH fluorescence decrease slope, 10 min; at 10 µM; stronger effect = lower value;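 further: fluorescence intensity change per second fitted from 20 to 320 s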
[6] = target: Muscarinic acetylcholine receptor M4 (Homo sapiens) (UniProt P08173); assay: M4-linked GIRK flux change, two-sided – cell-based, HEK293 M4/GIRK, thallium flux, BTC-AM, M4 allosteric agonist project, primary screen (AID 625;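 active means fluorescence slope after compound addition differing from the mean of all tested samples at 99.7% confidence, mostly higher but some lower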;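 further: thallium influx through GIRK channels coupled to M4 in HEK293 cells with BTC-AM dye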); conditions: at 10 µM, actives lie on both sides
Outline: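 Material: M4/GIRK1/GIRK2 stable HEK293 cell line. Medium: pH 7.3 thallium assay buffer. Dosing: single compound concentration, 10 µM final. Schedule: 1 h dye loading, 2 min kinetic read. Measured by: kinetic fluorescence with BTC-AM dye. Read-out: post-addition slope, 15–24 s, of baseline-normalized fluorescence. Benchmarks: carbachol and DMSO controls.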

[7] = blockers of RIG-like receptor reporter activation – cell-based, Sendai virus stimulus, luciferase, 10K MLSCN set, TLR/RLR signaling modifier project, primary screen (AID 602276;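 active means inhibition at or above 50% at 10 µM; inactive means inhibition below 50%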;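 further: firefly luciferase from ISG56 promoter only with Renilla not read in this screen; 0% = Sendai virus plus DMSO and 100% = medium plus DMSO without virus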); conditions: HEK293 RL24 IRF3 luciferase reporter, at 10 µM, stronger effect = higher value
[8] = TLR3 IRF3 reporter activation blockers – cell-based, poly I:C stimulus, luciferase, 10K MLSCN set, primary screen (AID 602277;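 active means inhibition of the reporter signal at or above 50%; inactive means inhibition below 50%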); conditions: HEK293-TLR3 RL24 IRF3 luciferase reporter, at 10 µM, stronger effect = higher value

Muscarinic acetylcholine receptor M4 (Homo sapiens), sequence (P08173 whole entry, looked up): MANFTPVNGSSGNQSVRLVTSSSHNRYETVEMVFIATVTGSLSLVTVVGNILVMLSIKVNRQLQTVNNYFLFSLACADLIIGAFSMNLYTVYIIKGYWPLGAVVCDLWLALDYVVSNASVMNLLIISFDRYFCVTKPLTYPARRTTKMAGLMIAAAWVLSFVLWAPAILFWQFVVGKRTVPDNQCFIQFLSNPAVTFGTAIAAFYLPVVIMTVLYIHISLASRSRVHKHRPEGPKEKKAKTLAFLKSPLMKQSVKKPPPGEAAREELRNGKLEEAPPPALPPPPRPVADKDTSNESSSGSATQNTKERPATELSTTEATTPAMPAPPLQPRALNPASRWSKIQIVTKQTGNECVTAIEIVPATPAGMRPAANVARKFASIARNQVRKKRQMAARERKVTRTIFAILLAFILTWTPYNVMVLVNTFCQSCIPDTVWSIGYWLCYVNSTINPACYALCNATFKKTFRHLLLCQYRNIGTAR
Voltage-gated potassium channel subunit beta-2 (Rattus norvegicus), sequence (P62483 whole entry, looked up): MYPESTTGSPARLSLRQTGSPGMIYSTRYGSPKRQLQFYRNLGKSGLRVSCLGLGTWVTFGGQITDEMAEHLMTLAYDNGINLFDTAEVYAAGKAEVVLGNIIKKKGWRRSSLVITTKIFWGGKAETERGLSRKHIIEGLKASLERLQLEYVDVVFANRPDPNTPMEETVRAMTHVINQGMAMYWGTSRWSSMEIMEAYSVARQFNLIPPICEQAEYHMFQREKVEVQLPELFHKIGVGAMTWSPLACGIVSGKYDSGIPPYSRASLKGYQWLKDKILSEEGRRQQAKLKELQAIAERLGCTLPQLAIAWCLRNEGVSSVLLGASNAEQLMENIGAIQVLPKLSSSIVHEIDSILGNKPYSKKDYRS

Row | Structure (SMILES) | cell count [1] | inhibition [1] | inhibition of aggregation [2] | nuclei count [2] [%] | inhibition [3] | nuclei count [3] [%] | fluorescence slope [4] | NADPH fluorescence slope [5] | fluorescence slope [6] | inhibition [7] | inhibition [8]
1 | Cc1ccccc1S(=O)(=O)Cc1ccc(C(=O)NCc2cccnc2)o1 | 596 | -2.3% (inactive) | 9% (inactive) | 105 | 9.8% (inactive) | 112 | -0.546 (inactive) | 4e-05 (inactive) | 0.00552 (inactive) | 16.7% (inactive) | 19.4% (inactive)
2 | Nc1nc2ccccc2n1/N=C/c1ccc(Br)cc1 | 334 | -2.9% (inactive) | -2.4% (inactive) | 87.2 | 12.6% (inactive) | 92.2 | -0.47 (inactive) | -3.8e-05 (inactive) | 0.00585 (inactive) | -55% (inactive) | -127% (inactive)
3 | COC(=O)c1ccccc1S(=O)(=O)N(Cc1cc2cc3c(cc2[nH]c1=O)OCO3)C1CCCCC1 | 532 | -3.6% (inactive) | -4.8% (inactive) | 134 | -71.1% (inactive) | 161 | -0.487 (inactive) | -9.9e-05 (inactive) | 0.00583 (inactive) | -3.7% (inactive) | -14.5% (inactive)
4 | Cn1c(=O)oc2cc(S(=O)(=O)N3CCC(C(=O)Nc4ccc(OC(F)(F)F)cc4)CC3)ccc21 | 261 | 6.9% (inactive) | 19.4% (inactive) | 103 | -19.6% (inactive) | 75.1 | -0.572 (inactive) | -1.9e-05 (inactive) | 0.00653 (inactive) | 12.1% (inactive) | 17% (inactive)
5 | CC(C)(C)NC(=O)Cn1nnc(-c2cccs2)n1 | 238 | 6.4% (inactive) | 23.3% (inactive) | 99 | -3.4% (inactive) | 85.2 | -0.508 (inactive) | -1.3e-05 (inactive) | 0.00413 (inactive) | 1.59% (inactive) | -13% (inactive)
6 | CN(C(=O)c1c(Cl)nc2sccn12)C1CCCCC1 | 456 | 9.8% (inactive) | -13.5% (inactive) | 104 | -498% (inactive) | 162 | -0.464 (inactive) | -5.9e-05 (inactive) | 0.00592 (inactive) | 10.8% (inactive) | 6.58% (inactive)
7 | COC(=O)Nc1ccc(S(=O)(=O)N2CCN(c3ccc(F)cc3)CC2)cc1 | 381 | -3.7% (inactive) | 12.1% (inactive) | 100 | -124% (inactive) | 123 | -0.564 (inactive) | -0.000131 (inactive) | 0.00356 (inactive) | 6.88% (inactive) | 13.6% (inactive)
8 | O=C(O)c1cnn2c1NC(c1ccc(F)cc1)CC2C(F)(F)F (centres undefined) | 613 | 10.2% (inactive) | -6.3% (inactive) | 99.2 | -85.7% (inactive) | 116 | -0.472 (inactive) | -4.5e-05 (inactive) | 0.00543 (inactive) | 10.7% (inactive) | 1.93% (inactive)
9 | COc1ccc(-c2n[nH]c(C)c2-c2ccc(Cl)cc2)c(O)c1OC | 403 | -9.6% (inactive) | -24.2% (inactive) | 104 | -45.3% (inactive) | 133 | -0.529 (inactive) | -0.00026 (inactive) | 0.00338 (inactive) | 20.1% (inactive) | 24.5% (inactive)
